KCNQ1 pot: potentiators or activators of KCNQ1 channel, primary screen, cell-based, thallium flux, high-throughput; actives 0.35% (n = 310,000); CHO-K1 KCNQ1, thallium flux FluxOR fluorescence; hits give high values; B-score at 10 µM; Potassium voltage-gated channel subfamily KQT member 1 (Homo sapiens), P51787;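 active means fluorescence ratio B-score, a plate-corrected score, at least three library SD, with initial intensity B-score within 5 SD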
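Assay system: CHO-K1 cells stably expressing KCNQ1; Medium: assay buffer with matched DMSO; Also added: K+/Tl+ depolarizing stimulus; Dosing: single dose; Timing: dye 90 min, compound 20 min, room temperature; Measured by: kinetic FluxOR thallium fluorescence, 10-s 1-Hz baseline, 110-s post-stimulus read; Read-out: peak-minus-minimum fluorescence over initial fluorescence, negative-control normalized, B-scored.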
KCNK3 inh: human KCNK3 channel inhibitors, primary screen, CHO cells, FluxOR thallium flux, B-score; FluxOR fluorescence; hits give low values; AID 602410, 2012; actives 0.84% (n = 340,000); B-score at 10 µM;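 active means B-score under library mean minus 4 SD, starting fluorescence ratio at most library mean plus 5 SD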;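 further: more negative B-score means stronger inhibition of thallium flux through KCNK3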
KCNK9 block: KCNK9 potassium channel inhibitors, primary screen, HEK293 cells, thallium flux | FluxOR thallium flux fluorescence; hits give low values | Potassium channel subfamily K member 9 (Homo sapiens), Q9NPC2 | actives 1.2% (n = 310,000) | AID 488922, 2010 | B-score at 10 µM;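 active means ratio B-score over 3 SD below the library mean, with starting fluorescence within 5 SD of its mean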;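 further: negative B-score means less thallium flux so channel inhibition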
KCNQ1 inh: inhibitors of human KCNQ1 channel, primary screen, cell-based, thallium flux, high-throughput | actives 1.3% (n = 310,000) | CHO-K1 KCNQ1, FluxOR thallium flux fluorescence; hits give high values | B-score at 10 µM | AID 2642, 2010;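 active means compounds whose thallium flux B-score, printed positive for inhibition, exceeds three library SD while starting fluorescence stays within three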;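 further: channel opened by potassium depolarization with thallium stimulus after 20 min compound exposure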
Kir21 block: inhibitors of mouse Kir2.1 inward-rectifier potassium channel. Inward rectifier potassium channel 2 (Mus musculus), P35561. HEK293-Kir2.1, FluxOR thallium flux fluorescence; hits give low values. B-score at 10 µM. actives 0.85% (n = 310,000). AID 1672, 2009;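 active means fluorescence ratio B-score at or below minus 3 SD of library scores, with starting-brightness B-score within 2 SD, cut at about -4.2 in these data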;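 further: channel flux triggered by added potassium and thallium sulfate stimulus; B-score of peak minus minimum fluorescence over baseline after thallium stimulus; more negative B-score means stronger Kir2.1 block with less thallium influx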
hERG rescue: hERG rescue from dofetilide block, primary screen, cell-based, CHO-hERG, FluxOR thallium flux, dofetilide IC70; activation (rescue from dofetilide block), less the hit threshold, % at 10 µM; dofetilide IC70 present; Voltage-gated inwardly rectifying potassium channel KCNH2 (Homo sapiens), Q12809; actives 0.51% (n = 310,000);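 active means activation above the mean of controls blocked by dofetilide plus 5 SD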;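 further: thallium influx through hERG after potassium depolarization seen as dye fluorescence rise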
Target sequence (Q12809 whole entry, looked up): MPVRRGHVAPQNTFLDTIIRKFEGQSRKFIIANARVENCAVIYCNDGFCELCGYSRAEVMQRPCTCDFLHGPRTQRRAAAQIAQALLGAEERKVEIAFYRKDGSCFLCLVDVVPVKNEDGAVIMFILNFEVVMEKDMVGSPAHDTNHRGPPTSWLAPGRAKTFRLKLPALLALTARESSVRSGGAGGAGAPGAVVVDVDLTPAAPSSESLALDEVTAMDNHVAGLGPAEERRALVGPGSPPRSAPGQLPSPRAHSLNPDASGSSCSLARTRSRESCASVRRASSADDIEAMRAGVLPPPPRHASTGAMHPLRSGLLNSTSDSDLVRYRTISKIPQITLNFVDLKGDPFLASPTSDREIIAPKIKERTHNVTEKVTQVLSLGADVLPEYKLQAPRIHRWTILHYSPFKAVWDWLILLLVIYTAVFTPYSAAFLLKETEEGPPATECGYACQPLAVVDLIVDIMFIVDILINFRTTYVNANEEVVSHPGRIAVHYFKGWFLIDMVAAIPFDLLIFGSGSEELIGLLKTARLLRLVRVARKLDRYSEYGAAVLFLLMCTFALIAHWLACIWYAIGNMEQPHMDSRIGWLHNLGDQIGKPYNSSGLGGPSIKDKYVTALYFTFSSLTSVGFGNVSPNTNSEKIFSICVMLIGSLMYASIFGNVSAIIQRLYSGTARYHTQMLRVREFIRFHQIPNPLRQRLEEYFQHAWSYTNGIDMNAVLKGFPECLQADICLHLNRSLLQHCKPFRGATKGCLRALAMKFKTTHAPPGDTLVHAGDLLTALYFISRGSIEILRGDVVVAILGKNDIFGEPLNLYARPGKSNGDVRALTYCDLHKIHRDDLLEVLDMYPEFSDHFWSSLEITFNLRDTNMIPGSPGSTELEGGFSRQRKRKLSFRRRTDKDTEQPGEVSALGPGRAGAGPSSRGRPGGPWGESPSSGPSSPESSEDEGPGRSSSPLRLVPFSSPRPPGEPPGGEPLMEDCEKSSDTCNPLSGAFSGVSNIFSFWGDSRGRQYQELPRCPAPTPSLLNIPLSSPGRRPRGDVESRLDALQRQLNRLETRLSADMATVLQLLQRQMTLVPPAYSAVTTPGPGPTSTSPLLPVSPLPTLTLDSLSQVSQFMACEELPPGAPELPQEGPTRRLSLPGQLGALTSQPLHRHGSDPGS
KCNK9 block conf: KCNK9 potassium channel inhibitors, confirmation, HEK293 cells, thallium flux, duplicate; shares compounds with KCNK9 block; inhibition, % at 10 µM; actives 43% (n = 4,900); FluxOR thallium flux fluorescence;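 active means thallium signal inhibited by more than 5 SD of the compound-free buffer control wells, on both duplicate plates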;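 further: 0% = assay buffer control wells without compound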
Kir21 sel: mouse Kir2.1 channel inhibition, confirmation, selectivity assay for KCNK9 modulator project, cell-based, HEK293, thallium flux; shares compounds with KCNK9 block; Kir2.1 cells, FluxOR thallium flux fluorescence; inhibition, % at 10 µM; actives 4% (n = 4,900);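 active means thallium signal drop more than 5 SD beyond the mean of the no-compound control wells, seen in both duplicate plates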;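 further: signal is fluorescence rise after thallium addition divided by baseline fluorescence; plate controls were assay buffer only for no effect and full block by chlorpromazine control for full effect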
KCNK9 uninduced: thallium flux in non-induced HEK293 cells, confirmation, counter-screen for KCNK9 inhibitor project, cell-based, second counter screen, non-induced KCNK9-HEK293 | shares compounds with KCNK9 block | inhibition, % at 10 µM | actives 40% (n = 4,900) | FluxOR thallium flux | AID 492997, 2010;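 active means thallium signal drop beyond 5 SD of the untreated control mean, on both duplicate plates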;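 further: plate controls were buffer only IC0 wells for no effect and SID17386958 at its maximal inhibitory level for full effect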
The depositor's hits bear a star; i = inactive; · = not tested or not shown. Only some compounds are listed: those with a hit (about 3.7% of all), similar ones and a draw of the others.

SMILES | KCNQ1 pot | KCNK3 inh | KCNK9 block | KCNQ1 inh | Kir21 block | hERG rescue | KCNK9 block conf | Kir21 sel | KCNK9 uninduced
N#CCCN(C(=O)Nc1ccccc1)C1CCCCC1 | · | i | · | · | · | · | · | · | ·
CCC(C)(C)c1ccc(OCCCC[n+]2cccc(C)c2C)c(C(C)(C)CC)c1 | i | i | -11.6* | i | -9.53* | -29.1 | 56.5%* | 46.0%* | i
N#Cc1cccc(NC(=O)NCCc2c[nH]c3ccccc23)c1 | i | i | i | i | 0.08 | -8.5 | · | · | ·
CCN1c2ccccc2-c2nc3ccccc3n2C1c1cccs1 (stereo not drawn) | i | i | -9.32* | i | -0.43 | -7.4 | 59.0%* | i | 61.5%*
Cc1cc(N/N=C/c2ccccc2Cl)nc(NCc2ccccc2)n1 | i | i | i | i | -2.25 | -13.2 | i | i | i
CC(C)(C)C1CCc2c(sc3c2C(=O)NC(c2ccco2)N3)C1 (stereo not drawn) | i | i | i | i | 1.14 | 2.0 | i | i | i
CCOC(=O)/C(=N\Nc1ccccc1Cl)N1CCN(C)CC1 | i | i | i | i | -0.53 | -5.6 | · | · | ·
Cc1csc(SC(C)C(=O)Nc2ccccc2C)n1 (stereo not drawn) | · | i | · | · | · | · | · | · | ·
COC(=O)/C(=C\C=C\c1ccccc1)NC(=O)c1ccccc1 | i | i | i | i | -1.63 | -6.3 | · | · | ·
COC(Cc1ccccc1N1CCCC1=O)OC | i | i | i | i | 0.06 | -2.2 | · | · | ·
Cn1c(SCc2ccccc2Cl)nc2ccccc21 | i | i | -8.36* | i | 1.44 | -10.2 | 66.0%* | i | i
Cc1ccc(/C=C/S(=O)(=O)NCC(=O)OCC(=O)Nc2c(F)cccc2F)cc1 | i | i | i | i | 0.05 | -9.9 | · | · | ·
COCCCNC(=O)C(C#N)c1nc2ccccc2nc1N1CCCC1 (stereo not drawn) | i | i | i | i | 0.61 | -9.3 | · | · | ·
CCN(CC(=O)Nc1c(F)cccc1F)C(=O)CCN1C(=O)C2CC=CCC2C1=O (stereo not drawn) | i | i | i | i | -0.23 | -10.4 | · | · | ·
Brc1ccc(OCc2nnc(SCC3CCCCC3)o2)cc1 | i | i | -8.85* | i | -2.01 | -8.7 | 26.0%* | i | 36.0%*
CCOC(=O)C1OC1(c1ccccc1)c1ccccc1 (stereo not drawn) | · | i | · | · | · | · | · | · | ·
Cc1cc(C)cc(OCC(=O)N(C)CC(=O)Nc2ccc(N3CCOCC3)cc2)c1 | · | i | · | · | · | · | · | · | ·
CC1CN(S(=O)(=O)c2cc(C(=O)NC(C)c3cccnc3)ccc2Cl)CC(C)O1 (stereo not drawn) | · | i | · | · | · | · | · | · | ·
COc1ccc(CN2CCC(C(=O)Nc3ccc(Oc4cccnc4)cc3)CC2)c(C)c1C | i | i | i | i | -1.28 | -7.0 | · | · | ·
CN(C)CCn1c(=O)n(-c2ccc(F)cc2)c(=O)c2c3c(sc21)CCCCC3 | i | i | i | i | 1.77 | -7.9 | · | · | ·
Cc1cc(=O)[nH]c(NN=C2C3CC4CC(C3)CC2C4)n1 | i | i | i | i | 0.04 | -8.6 | · | · | ·
O=C(Nc1ccccc1N1CCOCC1)c1cccc2c(Br)cccc12 | i | i | i | i | -2.54 | -2.0 | i | i | i
CCOC(=O)c1c(NC(=O)CCc2ccc(CC)o2)sc(C)c1C | i | i | i | i | 0.1 | -18.7 | i | i | 24.0%*
NS(=O)(=O)c1ccc(NCc2cc(Cl)ccc2OCc2ccccc2F)cc1 | i | i | -14.9* | i | -0.57 | -8.3 | 50.0%* | i | 41.0%*
CCOC(=O)c1c(NC(=O)CSc2nc3ccccc3s2)sc(C)c1C | i | i | i | i | 1.58 | -10.9 | i | i | i
SMILES | KCNQ1 pot | KCNK3 inh | KCNK9 block | KCNQ1 inh | Kir21 block | hERG rescue | KCNK9 block conf | Kir21 sel | KCNK9 uninduced
Cc1cc(C)cc(NC(=O)CSCc2cc(=O)n3ccsc3n2)c1 | i | i | i | i | -1.74 | -0.6 | · | · | ·
COc1ccccc1CNC(=O)CN1C(=O)NC2(CCCc3sccc32)C1=O (stereo not drawn) | · | i | · | · | · | · | · | · | ·
Cc1ccc(OCC(=O)Nc2cc(NC(=O)COc3ccc(C)c(C)c3)cc(C(=O)O)c2)cc1C | i | i | i | i | 1.18 | -4.5 | i | i | i
COc1ccc(CN(C)CCCn2cnc3c(OCc4ccccc4)ncnc32)cc1OC | · | i | · | · | · | · | · | · | ·
COCCCN(C(=O)CSc1nc2ccccc2c(=O)n1C)c1c(N)n(Cc2ccccc2)c(=O)[nH]c1=O | · | i | · | · | · | · | · | · | ·
CCOC(=O)C1(CCOc2ccccc2)CCN(Cc2cccn2-c2ncccn2)CC1 | i | i | i | i | -1.38 | -19.6 | i | i | i
O=[N+]([O-])c1ccc(/C=C/c2ccc3cccc([N+](=O)[O-])c3n2)cc1 | i | i | i | i | 0.51 | -4.5 | · | · | ·
O=C(Nc1ccccc1)C1=C[C@H](c2csc3ccccc23)C[C@H](OCc2ccc(CO)cc2)O1 | i | i | -9.1* | i | 2.16 | -3.7 | 45.5%* | i | 35.5%*
COc1cc(C(=O)N2CCN(C/C=C/c3ccccc3)CC2)cc(OC)c1OC | i | i | i | i | -0.74 | -11.9 | · | · | ·
CCOC(=O)c1sc(-c2ccccc2)cc1NC(=O)Nc1ccccc1 | i | i | i | i | 1.97 | -11.2 | i | i | i
